Measured values as given in the EternaBench riboswitch data.

Tested on: MS2 coat protein
Assay: apparent Kd, MS2 coat protein; higher = weaker binding; RNA-MaP array; FMN 200 µM where present
In short: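 Designs were transcribed by stalled E. coli RNA polymerase on Illumina sequencing-chip clusters. They were titrated with SNAP-549-labelled MS2 coat protein from 0.7 or 1.5 nM, doubling to 3 µM, without and then with constant ligand. Buffer: 100 mM Tris-HCl pH 7.5, 80 mM KCl, 4 mM MgCl2, BSA, DTT, yeast tRNA, Tween-20. Green signal was normalised to red-channel RNA signal and control-cluster median Fmax. Apparent Kd is the median of filtered per-cluster binding-curve fits.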

[1] = designed as: OFF switch for flavin mononucleotide, no ligand
[2] = ligand present: flavin mononucleotide, designed as: OFF switch for flavin mononucleotide
[3] = designed as: ON switch for flavin mononucleotide, no ligand
[4] = ligand present: flavin mononucleotide, designed as: ON switch for flavin mononucleotide

“AGUUGGCGAGGAUAUACAUGAGGAUCACCCAUGUGAAAUAUAAGAGUGAGGAAGAAAAGUAGAAGGCGCUGACA” was tested, and the “apparent Kd” value [1] was 99.8 nM and the “apparent Kd” value [2] was 130 nM.

“GUAUGAAAUACAGGAUAUGUUAGUUUUAAGUGUAUUGGUUAUUACUUAAUUACAGAAGGGUAUUACAUGAGGAUCACCCAUGUA” was tested, and the “apparent Kd” value [3] was 16.5 nM and the “apparent Kd” value [4] was 10.8 nM.

For “UGAGAGUGAGGAUAUACGUCGCUGGUCCCGAUGGACGCAUGACAUGAGGAUCACCCAUGUAGAAGGCAUUUCCC”, the “apparent Kd” value [1] was 33.8 nM and the “apparent Kd” value [2] was 128 nM.

For “UUUUAAUAAGAGAAGGAGCACUACAUGAGGAUCACCCAUGUGUUAGUAGUUAGGAUAUUUAAUAACAUGAGGAUCACCCAUGUA”, the “apparent Kd” value [3] was 167 nM and the “apparent Kd” value [4] was 74.2 nM.

“AGUCGGAGCAGAGGAUAUAUACAUGAGGAUCACCCAUGUAAAUGGAAUAGCUGGAAACAGCAAGUAUAGAAGGCUGCUCCGACA” was tested, and the “apparent Kd” value [1] was 39.5 nM and the “apparent Kd” value [2] was 118 nM.

“GGAUAGGACCGAGGAUAUACGUGCUAGAGAUACUAGCAAAAUUUCCUCACAUGAGGAUCACCCAUGUAGAAGGCUGUCCUAUCG” was tested, and the “apparent Kd” value [1] was 5.78 nM and the “apparent Kd” value [2] was 12.5 nM.

“AUGGGUGUACCUUCACAUGAGGAUCACCCAUGUACGGGUGCGCAGGAUAUCCCAAAAGUCAGUAAGGAGAAGGGCGUAUGCCUG” was tested, and the “apparent Kd” value [1] was 312 nM and the “apparent Kd” value [2] was 306 nM.

“AUGCUAGUGUGAGGAUAUUAGGCACAUGAGGAUCACCCAUGUAAGAUCAUGACGAUCACGCAUGAUAAGAAGGUACAUUAGCAU” was tested, and the “apparent Kd” value [1] was 40 nM and the “apparent Kd” value [2] was 47 nM.

“UCGUUUAUACAAGGAUAUCAAUUAUAGCUAAAUUUAACAUGAGGAUCACCCAUGUAACUAUGGAGUGAGAAGGUGUAAUGACUU” was tested, and the “apparent Kd” value [3] was 401 nM and the “apparent Kd” value [4] was 251 nM.

In the case of “UUAUGGCUAGGAUAUGCACGUGCAUGUUCAAGUCAAAGAAGACAUGAGGAUCACCCAUGUAGAAGGAGCGAUAA”, the “apparent Kd” value [1] is reported as 28.8 nM and the “apparent Kd” value [2] is reported as 21.2 nM.

With “AUCAGCUCGUCAGGAUAUACGUCACUGCAUCAGCAGUGUGGUAAGAUCACAUGAGGAUCACCCAUGUAGAAGGGACGAGCUGAU” the “apparent Kd” value [1] was 22.9 nM and the “apparent Kd” value [2] was 139 nM.

In the case of “GGAAAGUGAGGAUAUGCAUAACAAACACAAACACAAACAAAGCAGAAGGCACAUGAGGAUCACCCAUGUAAACA”, the “apparent Kd” value [1] is reported as 21.1 nM and the “apparent Kd” value [2] is reported as 18.1 nM.

With “AAUAACAGAGGAUAUACUGUUUUAUGUAUUUAUUAUUUUAAACAUGAGGAUCACCCAUGUAGAAGGCUGAUUGA” the “apparent Kd” value [1] was 33.7 nM and the “apparent Kd” value [2] was 29.8 nM.

With “UUUACUUACGAAGGAUAUGGUUACAUGAGGAUCACCCAUGUAUGUAUAUUGAUCUAGUAUUUUAACCAGAAGGUCGUGAUUAUU” the “apparent Kd” value [1] was 31.8 nM and the “apparent Kd” value [2] was 46.9 nM.

In the case of “GGCACCAUCACAGGAUAUGCUUUCUUUUGGGAAGCAGAAGGGUGUAACAUGAGGAUCACCCAUGUGGUGCCAGGGCGUGAGCCC”, the “apparent Kd” value [3] is reported as 175 nM and the “apparent Kd” value [4] is reported as 14 nM.

In the case of “GCGUCAGGAGGAUAUACAUGAGGAUCACCCAUGUAACACGGGAUAGUAGUAUAGUAGAGUAGAAGGCCUAUAGU”, the “apparent Kd” value [1] is reported as 37.5 nM and the “apparent Kd” value [2] is reported as 46 nM.

With “AUUGGUUAAGGAUAUCCCUUAGCAGACAUGAGGAUCACCCAUGUCGUCAUGAGGCCAGGCGGAGAAGGUGACUAAU” the “apparent Kd” value [1] was 55.4 nM and the “apparent Kd” value [2] was 35.8 nM.

For “AUUUAUCUAGGAUAUACAUGAGGAUCACCCAUGUUGAAGCGUAGGUACCUUUCCGAAUGUAGAAGGAGAGCACC”, the “apparent Kd” value [1] was 19.9 nM and the “apparent Kd” value [2] was 22.2 nM.

For “CAGCAGUGUAAGAAGGCUGCUCCGAUAAGGAGCAGAGGAUAUUACAUGAGGAUCACCCAUGUAUGAACCAAUAGCUGAAAUAAA”, the “apparent Kd” value [1] was 9.12 nM and the “apparent Kd” value [2] was 85.3 nM.

With “UGCUAGUCAGGAUAUACGAACAUGUCAAAAGACGUGAAGGGACAUGAGGAUCACCCAUGUAGAAGGGACUAGCU” the “apparent Kd” value [1] was 38.4 nM and the “apparent Kd” value [2] was 129 nM.

For “GGAAAGUGAGGAUAUGGUAAAGUAAGUAUGUAGUAAGUAAUCCAGAAGGCACAUGAGGAUCACCCAUGUAAAUG”, the “apparent Kd” value [1] was 28.1 nM and the “apparent Kd” value [2] was 35.7 nM.

With “GUCAGACGAGGAUAUAGAUUUAAGUACAUGAGGAUCACCCAUGUACAUAUGUAUUUAGAUUUAGAAGGCGUCUGAC” the “apparent Kd” value [1] was 28.2 nM and the “apparent Kd” value [2] was 31.6 nM.

In the case of “GGAUAGGACAGAGGAUAUACGUGCUAGGGAUACUAGCAAAAUUUCCUCACAUGAGGAUCACCCAUGUAGAAGGCUGUCCUAUCG”, the “apparent Kd” value [1] is reported as 16.1 nM and the “apparent Kd” value [2] is reported as 416 nM.

For “AAGUGGUUUAUAUAUAUAGAAAUCAGAAGGCGUGACAUGAGGAUCACCCAUGUGUUCAGUCAUGACGAGGAUAUGACUAAUUGU”, the “apparent Kd” value [1] was 69.9 nM and the “apparent Kd” value [2] was 85.4 nM.

In the case of “AAAGAGCAAGGAUAUACAUGAGGAUCACCCAUGUAGUACGUGAACCAGGUUUUCCUGAGUAGAAGGUGCAGACA”, the “apparent Kd” value [1] is reported as 36 nM and the “apparent Kd” value [2] is reported as 34.3 nM.

In the case of “UGUUGUAUUACAGGAUAUCUAUAAUUUUUAUUUAGAGAAGGGUAUUCACAUGAGGAUCACCCAUGUAUAUACGAGGAAGUUGUG”, the “apparent Kd” value [3] is reported as 43.5 nM and the “apparent Kd” value [4] is reported as 45.8 nM.

In the case of “GACCGUCACAAUAACCGGUUGAACGAGGAUAUGAUCACUGGGCCUGCACAUGAGGAUCACCCAUGUCAGAAGGCGUUCAGUCCC”, the “apparent Kd” value [1] is reported as 5.53 nM and the “apparent Kd” value [2] is reported as 16.4 nM.

With “GGUGCGUUUGUGAGGAUAUGCUGGUCCUUGGUUCGGCAGAAGGCACAUGAGGAUCACCCAUGUGGUGUCGUCCC” the “apparent Kd” value [1] was 33 nM and the “apparent Kd” value [2] was 98.6 nM.

In the case of “GCCUUAUCAGUCAGGAUAUACAAUAAAAUAAUUAAGUAGAAGGGACAUGAGGAUCACCCAUGUACAUUACAUUG”, the “apparent Kd” value [1] is reported as 18.6 nM and the “apparent Kd” value [2] is reported as 53.5 nM.

With “GAUCGACCUGAGAAGGCACAUGAGGAUCACCCAUGUUGAACCAUACAUGCCACAAAGUGGCAGUGUGAGGAUAUCAGGUCGAUC” the “apparent Kd” value [1] was 5.81 nM and the “apparent Kd” value [2] was 8.34 nM.

In the case of “AACCGACAUGAGGAUCACCCAUGUCAGGAUAUGGACUGACACCCAAAGGGUGGAGGAACCAGAAGGGACUGGGC”, the “apparent Kd” value [1] is reported as 39.9 nM and the “apparent Kd” value [2] is reported as 101 nM.

With “GAGCCUCCGUAGAAGGCCGCGGAAUCCGAACGCGGAGGAUAUACAUGAGGAUCACCCAUGUGAAAGUGGAACGAUAAAACGCUU” the “apparent Kd” value [1] was 14.7 nM and the “apparent Kd” value [2] was 47.2 nM.

In the case of “CUGCCUUAUGAGAAGGCGAUCAUGAAACAUGAUCGAGGAUAUCAUGUAAACAUGAGGAUCACCCAUGUAUGGGUAUUAUGGUAG”, the “apparent Kd” value [3] is reported as 529 nM and the “apparent Kd” value [4] is reported as 74.5 nM.

In the case of “GGAUAGGACAGAGGAUAUACGUGCUACAGAUACUAGCAAAAUUUCCUCACAUGAGGAUCACCCAUGUAGAAGGCUGUCCUAUCG”, the “apparent Kd” value [1] is reported as 19.3 nM and the “apparent Kd” value [2] is reported as 405 nM.

In the case of “GACUUGGCUACAUGAGGAUCACCCAUGUUUGACUGGAUCGAUCAGGAUAUAGUAAUUUGCAACAAUUAGAAGGGAUAUUUACGG”, the “apparent Kd” value [3] is reported as 65.9 nM and the “apparent Kd” value [4] is reported as 56.9 nM.

For “CGGAUGUGAGGAUAUACAUGAGGAUCACCCAUGUGUGCCAGCUAGCUGACUGGCACUUGUAGAAGGCACGUCUG”, the “apparent Kd” value [1] was 10.8 nM and the “apparent Kd” value [2] was 22 nM.

For “UAGGUACAUGAGGAUCACCCAUGUGGGUCGGUCACAGGAUAUCGCCGUGGGCCCAGGCGGCGAGAAGGGUGCCGGU”, the “apparent Kd” value [3] was 277 nM and the “apparent Kd” value [4] was 34.8 nM.

With “GCAGGUUUACGAGGAUAUGGGUGGUACGAACAUGAGGAUCACCCAUGUUUCCCAGAAGGCGUAGCCUAACAAAGAGAACAGGAG” the “apparent Kd” value [3] was 418 nM and the “apparent Kd” value [4] was 22.2 nM.

In the case of “UCCUUGUUCUGAGGAUAUCCGCGGUUCCCAAAAGGAGAAGGCAGGACAUGAGGAUCACCCAUGUACCCAGAAAACGUGCAGAGU”, the “apparent Kd” value [1] is reported as 9.85 nM and the “apparent Kd” value [2] is reported as 37.4 nM.

“GGUAUUCGAGGAUAUCGCAAACGAGACAUGAGGAUCACCCAUGUCCCUCAUGCUUGUCGGCGAGAAGGCGACAAGC” was tested, and the “apparent Kd” value [1] was 14.8 nM and the “apparent Kd” value [2] was 17.7 nM.

For “AGGGUAUGAACAUGAGGAUCACCCAUGUACCAGGAAACGAAUGAGGAUAUCGAUAGCAAAGCUAUCGAGAAGGCAUGGGACCCU”, the “apparent Kd” value [3] was 318 nM and the “apparent Kd” value [4] was 62.2 nM.

With “UUGGAGUACGUAGGAUAUGUAGGAUAUUCCUACAUGAGGAUCACCCAUGUAUGCAUGGAAGAAGGACAGAAGGACGUGCUCCAU” the “apparent Kd” value [3] was 219 nM and the “apparent Kd” value [4] was 16 nM.
